Calls of active or inactive are those of the source. The calls are words filed in the database; no cut-off is given here.
Assays:
[1] = Cytotoxicity against mouse RAW264.7 cells assessed as inhibition of cell viability at 100 uM by MTT assay; format: cell-based; settings: read-out: INH
Procedure, shortened: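 Same RAW 264.7 culture and plating as the nitrite assay: compounds in 0.1% DMSO added 1 h before LPS (5 μg/mL solution), then 20 h incubation. Viability read by standard MTT assay. At least triplicate.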

RAW264.7 [2] = test: Antiinflammatory activity in mouse RAW264.7 cells assessed as inhibition of LPS-induced NO production preincubated for 1 hr followed by LPS stimulation measured after 20 hrs by Griess assay; format: functional, cell-based
Procedure, shortened: (§1)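 RAW 264.7 cells in DMEM with 10% FBS, penicillin/streptomycin, 2 mM L-glutamine and 1 mM nonessential amino acids, seeded at 4 × 10^5 cells/well, settled 4 h at 37 °C, 5% CO2. Compounds in 0.1% DMSO (final 0.1–100 μM) added 1 h before LPS (5 μg/mL solution). After a further 20 h, supernatant mixed 1:1 with Griess reagent for 5 min, A540 read. At least triplicate; indomethacin as reference.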

[3] = Inhibition of L-rhamnosidase (unknown origin)
RAW264.7 [4] = test: Antiinflammatory activity in mouse RAW264.7 cells assessed as inhibition of LPS-induced iNOS overexpression at 5 uM after 24 hrs by Western blot analysis; format: functional, cell-based
Procedure, shortened: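 RAW 264.7 cells pretreated with 5 μg/mL LPS or solvent, then exposed to 5 μM compound for 24 h. Lysed in cold buffer with 1% PMSF; protein by Bradford, 25 μg run on SDS-PAGE, blotted to nitrocellulose, blocked in 5% milk/TBS-Tween 60 min. Anti-iNOS overnight at 4 °C, HRP secondary 1 h, ECL on film; densitometry normalized to β-actin. Mean ± SD, n = 3–5.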

RAW264.7 [5] = test: Antiinflammatory activity in mouse RAW264.7 cells assessed as inhibition of LPS-induced NO production at 100 uM preincubated for 1 hr followed by LPS stimulation measured after 20 hrs by Griess assay; format: functional, cell-based; procedure, shortened: as §1

Row | IC50 (RAW264.7 [2]) [µM] | Compound | cytotoxicity at 100 µM [1] [%] | Ki [3] [µM] | inhibition (RAW264.7 [4]) | inhibition (RAW264.7 [5])
1 | 27.6 | CC(=O)CCCC[C@H]1C[C@@H](C)[C@@](O)(c2ccccc2)CN1 | < 10 | – | – | –
2 | – | O[C@@H]1[C@@H]2[C@@H](O)CCCN2C[C@@H]1O | – | 0.45 | – | –
3 | 3.6 | C[C@H]1C[C@H]2CCCN2[C@@H](CC(=O)C[C@@H]2N3CCC[C@@H]3C[C@H](C)[C@@]2(O)c2ccccc2)[C@]1(O)c1ccccc1 | – | – | Active | –
4 | – | CC(=O)[C@H]1[C@@H]2CC[C@H]3C[C@@H](C)[C@](O)(c4ccccc4)[C@H](C[C@@]1(C)O)N32 | < 10 | – | – | inactive
5 | 22.8 | C[C@@H]1C[C@@H]2CCCN2[C@H](CC(=O)C[C@H]2N3CCC[C@H]3C[C@@H](C)[C@]2(O)c2ccccc2)[C@@]1(O)c1ccccc1 | – | – | inactive | –
6 | 14.7 | CC1CC2CCCN2C(CC(=O)CC2N3CCCC3CC(C)C2(O)c2ccccc2)C1(O)c1ccccc1 (racemic) | < 10 | – | inactive | –

— ChEMBL document CHEMBL3785082, “(±)-Homocrepidine A, a Pair of Anti-inflammatory Enantiomeric Octahydroindolizine Alkaloid Dimers from Dendrobium crepidatum” (J Nat Prod, 2016)
